Calls of active or inactive are those of the source. No rule for the calls is given here.
How the values were obtained:
[1] = tested on: Escherichia coli; experiment: Antibacterial activity against multi-resistant Escherichia coli C/16702 after 24 hrs; assay type: functional, organism-based
[2] = tested on: Candida parapsilosis; experiment: Antifungal activity against Candida parapsilosis after 48 hrs; assay type: functional, organism-based
[3] = tested on: Staphylococcus aureus; experiment: Antibacterial activity against methicillin-resistant Staphylococcus aureus MRSA 4591 after 24 hrs; assay type: functional, organism-based
[4] = tested on: HL-60; experiment: Antiproliferative activity against human HL60 cells after 72 hrs by XTT assay; assay type: functional, cell-based; settings: HL-60, 72 h
In short: (§1)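 Antiproliferative test on HL-60 promyelocytic leukemia and HeLa S3 cervical carcinoma cells growing in liquid suspension.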

[5] = Cytotoxicity against human HuH7 cells infected with Hepatitis C virus subtype 2a; assay type: cell-based, Huh-7
[6] = tested on: Staphylococcus aureus; experiment: Antibacterial activity against Staphylococcus aureus CCM 3953 after 24 hrs; assay type: functional, organism-based
[7] = tested on: HCT-116; experiment: Cytostatic activity against p53-deficient human HCT116 cells after 72 hrs by MTT assay; assay type: functional, cell-based; settings: HCT-116, 72 h
In short: (§2)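 IC50 is the concentration that cuts cell growth by 50%, read by quantitative metabolic MTT staining after a 3-day treatment. The resistant sublines were made by raising the concentration of the cytotoxic drug step by step. CEM-DNR-bulk (daunorubicin-selected) stably overexpresses mrp-1. K562-TAX (paclitaxel-selected) expresses only mdr-1. HCT116p53−/− carries null p53 alleles. BJ and MRC-5 are nonmalignant fibroblasts.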

[8] = Antiproliferative activity against human HeLaS3 cells after 72 hrs by XTT assay; assay type: functional, cell-based; settings: HeLa S3, 72 h; in short: as §1
[9] = tested on: K562; experiment: Cytostatic activity against human K562 cells after 72 hrs by MTT assay; assay type: functional, cell-based; settings: K562, 72 h; in short: as §2
[10] = tested on: Enterococcus faecalis; experiment: Antibacterial activity against Enterococcus faecalis CCM 4224 after 24 hrs; assay type: functional, organism-based
[11] = tested on: Pseudomonas aeruginosa; experiment: Antibacterial activity against Pseudomonas aeruginosa CCM 3955 after 24 hrs; assay type: functional, organism-based
[12] = tested on: A549; experiment: Cytostatic activity against human A549 cells after 72 hrs by MTT assay; assay type: functional, cell-based; settings: A549, 72 h; in short: as §2
[13] = tested on: Staphylococcus haemolyticus; experiment: Antibacterial activity against methicillin-resistant Staphylococcus haemolyticus A/16568 after 24 hrs; assay type: functional, organism-based
[14] = tested on: BJ; experiment: Cytostatic activity against human BJ cells after 72 hrs by MTT assay; assay type: ADME, cell-based; in short: as §2
[15] = tested on: Hepatitis C virus; experiment: Antiviral activity against Hepatitis C virus subtype 2a infected in human HuH7 cells; assay type: functional, organism-based, Hepacivirus hominis; settings: genotype 2a, Huh-7
[16] = tested on: HCT-116; experiment: Cytostatic activity against human HCT116 cells after 72 hrs by MTT assay; assay type: functional, cell-based; settings: HCT-116, 72 h; in short: as §2
[17] = tested on: HepG2; experiment: Antiproliferative activity against human HepG2 cells after 72 hrs by XTT assay; assay type: functional, cell-based; settings: HepG2, 72 h
[18] = tested on: Escherichia coli; experiment: Antibacterial activity against Escherichia coli CCM 3954 after 24 hrs; assay type: functional, organism-based
[19] = tested on: Hepatitis C virus; experiment: Antiviral activity against Hepatitis C virus subtype 1b infected in human HuH7 cells; assay type: functional, organism-based, Hepacivirus hominis; settings: genotype 1b, Huh-7
[20] = tested on: Pichia kudriavzevii; experiment: Antifungal activity against Candida crusei after 48 hrs; assay type: functional, organism-based
[21] = tested on: CCRF-CEM; experiment: Cytostatic activity against human CCRF-CEM cells after 72 hrs by MTT assay; assay type: functional, cell-based; in short: as §2
[22] = tested on: MRC5; experiment: Cytostatic activity against human MRC5 cells after 72 hrs by MTT assay; assay type: ADME, cell-based; settings: MRC5, 72 h; in short: as §2
[23] = Cytostatic activity against human CEM-DNR-bulk cells after 72 hrs by MTT assay; assay type: functional, cell-based; in short: as §2
[24] = Cytotoxicity against human HuH7 cells infected with Hepatitis C virus subtype 1b; assay type: cell-based, Huh-7
[25] = tested on: Candida tropicalis; experiment: Antifungal activity against Candida tropicalis after 48 hrs; assay type: functional, organism-based
[26] = tested on: Pseudomonas aeruginosa; experiment: Antibacterial activity against multi-resistant Pseudomonas aeruginosa A/16575 after 24 hrs; assay type: functional, organism-based
[27] = tested on: K562; experiment: Cytostatic activity against paclitaxel-resistant human K562 cells after 72 hrs by MTT assay; assay type: functional, cell-based; settings: K562, 72 h; in short: as §2
[28] = tested on: Candida albicans; experiment: Antifungal activity against Candida albicans after 48 hrs; assay type: functional, organism-based

| SMILES | Activity [1] | Activity [2] | Activity [3] | IC50 [4] | CC50 [5] | Activity [6] | IC50 [7] | IC50 [8] | IC50 [9] | Activity [10] | Activity [11] | IC50 [12] | Activity [13] | IC50 [14] | EC50 [15] | IC50 [16] | IC50 [17] | Activity [18] | EC50 [19] | Activity [20] | other results |
| --- | --- | --- | --- | --- | --- | --- | --- | --- | --- | --- | --- | --- | --- | --- | --- | --- | --- | --- | --- | --- | --- |
| CN(C)c1ncnc2c1c(-c1cc3ccccc3o1)cn2[C@@H]1O[C@H](CO)[C@@H](O)[C@H]1O | inactive | inactive | inactive | > 20 µM | > 44 µM | inactive | > 20 µM | > 20 µM | > 20 µM | inactive | inactive | > 20 µM | inactive | > 100 µM | > 44 µM | > 20 µM | > 20 µM | inactive | 19.2 µM | inactive | IC50 [21]: > 20 µM; IC50 [22]: > 100 µM; IC50 [23]: > 20 µM; CC50 [24]: > 44 µM; Activity [25]: inactive; Activity [26]: inactive; IC50 [27]: > 20 µM; Activity [28]: inactive |
| CSc1ncnc2c1c(-c1ccoc1)cn2[C@@H]1O[C@H](CO)[C@@H](O)[C@H]1O | inactive | inactive | inactive | 0.36 µM | > 44 µM | inactive | 0.1 µM | 5.39 µM | 0.06 µM | inactive | inactive | 0.28 µM | inactive | 98.8 µM | > 44 µM | 0.04 µM | > 15 µM | inactive | 4.72 µM | inactive | IC50 [21]: 14.2 µM; IC50 [22]: > 100 µM; IC50 [23]: > 20 µM; CC50 [24]: > 44 µM; Activity [25]: inactive; Activity [26]: inactive; IC50 [27]: 3.25 µM; Activity [28]: inactive |
| Cc1nc(N)c2c(-c3cc4ccccc4o3)cn([C@@H]3O[C@H](CO)[C@@H](O)[C@H]3O)c2n1 | inactive | inactive | inactive | > 20 µM | 39.1 µM | inactive | 13.1 µM | > 20 µM | 15.7 µM | inactive | inactive | > 20 µM | inactive | > 100 µM | 18.2 µM | > 20 µM | > 20 µM | inactive | 6.14 µM | inactive | IC50 [21]: > 20 µM; IC50 [22]: 91.8 µM; IC50 [23]: 6.31 µM; CC50 [24]: 39.2 µM; Activity [25]: inactive; Activity [26]: inactive; IC50 [27]: 4.99 µM; Activity [28]: inactive |
| Cc1nc(N)c2c(-c3ccsc3)cn([C@@H]3O[C@H](CO)[C@@H](O)[C@H]3O)c2n1 | inactive | inactive | inactive | > 20 µM | > 44 µM | inactive | > 20 µM | > 20 µM | > 20 µM | inactive | inactive | > 20 µM | inactive | > 100 µM | > 44 µM | > 20 µM | > 20 µM | inactive | 28.7 µM | inactive | IC50 [21]: > 20 µM; IC50 [22]: > 100 µM; IC50 [23]: > 20 µM; CC50 [24]: > 44 µM; Activity [25]: inactive; Activity [26]: inactive; IC50 [27]: > 20 µM; Activity [28]: inactive |
| Nc1nc2c(c(-c3ccoc3)cn2[C@@H]2O[C@H](CO)[C@@H](O)[C@H]2O)c(=O)[nH]1 | inactive | inactive | inactive | > 15 µM | > 44 µM | inactive | 17.6 µM | 10.7 µM | 19.6 µM | inactive | inactive | > 20 µM | inactive | 21.5 µM | 40.7 µM | 14.2 µM | > 20 µM | inactive | 25.7 µM | inactive | IC50 [21]: 17.9 µM; IC50 [22]: 86.1 µM; IC50 [23]: 15 µM; CC50 [24]: > 44 µM; Activity [25]: inactive; Activity [26]: inactive; IC50 [27]: 12.5 µM; Activity [28]: inactive |

Reference: ChEMBL document CHEMBL3124843, “Synthesis, cytostatic, antimicrobial, and anti-HCV activity of 6-substituted 7-(het)aryl-7-deazapurine ribonucleosides” (J Med Chem, 2014)
